Values after ≈ are worked out from the molar mass of the structure shown.
Columns and labels:
Type in all cases: functional
[1] = system: Micrococcus luteus; test: Antibacterial activity against Micrococcus luteus by two-fold serial dilution method
In short: (§1)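 Standard two-fold serial dilution in 96-well microtest plates following NCCLS. Top dilutions printed as 32, 16, 8, 4, 2, 1, 0.5 ug/mL. Wells inoculated and held at 37 °C for 24 h. Growth judged visually and by spectrophotometer, in triplicate. MIC is the lowest concentration giving complete growth inhibition.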

[2] = system: Staphylococcus aureus; test: Antibacterial activity against methicillin-resistant Staphylococcus aureus N315 by two-fold serial dilution method
In short: (§2)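 MIC read as the lowest concentration giving complete growth inhibition. Two-fold serial dilutions were made in 96-well plates following NCCLS, giving a series down to 0.5 µg/mL (…32, 16, 8, 4, 2, 1, 0.5). Plates were inoculated and incubated at 37 °C for 24 h. A DMSO-with-inoculum control without drug was included. Growth was monitored visually and spectrophotometrically, in triplicate.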

[3] = system: Staphylococcus aureus; test: Antibacterial activity against Staphylococcus aureus ATCC 25923 by two-fold serial dilution method; in short: as §1
[4] = system: Bacillus spizizenii; test: Antibacterial activity against Bacillus subtilis ATCC 6633 by two-fold serial dilution method; in short: as §1
[5] = system: Pseudomonas aeruginosa; test: Antibacterial activity against Pseudomonas aeruginosa by two-fold serial dilution method; in short: as §1
[6] = system: Escherichia coli; test: Antibacterial activity against Escherichia coli DH52 by two-fold serial dilution method; in short: as §1
[7] = system: Shigella dysenteriae; test: Antibacterial activity against Shigella dysenteriae by two-fold serial dilution method; in short: as §2
[8] = Antibacterial activity against Eberthella typhosa by two-fold serial dilution method; in short: as §2
[9] = system: Cyberlindnera jadinii; test: Antifungal activity against Candida utilis after 24 hrs by microbroth dilution method; conditions: Williopsis jadinii
In short: (§3)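 Spore suspension prepared in sterile distilled water from one-day-old cultures on Sabouraud agar, final 1-5 x 10^3 spores/mL. Compounds were serially diluted in RPMI 1640 to give eleven dilutions. Incubation at 35 °C for 24 h. Growth read visually and spectrophotometrically, in triplicate. MIC is the lowest concentration with complete inhibition.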

[10] = system: Saccharomyces cerevisiae; test: Antifungal activity against Saccharomyces cerevisiae after 24 hrs by microbroth dilution method; in short: as §3
[11] = system: Candida albicans; test: Antifungal activity against Candida albicans ATCC 76615 after 24 hrs by microbroth dilution method; conditions: ATCC 76615, 24 h; in short: as §3
[12] = system: Pichia norvegensis; test: Antifungal activity against Candida mycoderma after 24 hrs by microbroth dilution method
[13] = system: Streptococcus pneumoniae; test: Antibacterial activity against Streptococcus pneumoniae by two-fold serial dilution method; in short: as §1

SMILES: CCOC(=O)c1cn(CC(O)Cn2cnc([N+](=O)[O-])c2)c2ccc(C)cc2c1=O (racemic)
- MIC [1]: 8 µg/mL (≈ 20 µM)
- MIC [2]: 16 µg/mL (≈ 40 µM)
- MIC [3]: 16 µg/mL (≈ 40 µM)
- MIC [4]: 8 µg/mL (≈ 20 µM)
- MIC [5]: 4 µg/mL (≈ 9.99 µM)
- MIC [6]: 8 µg/mL (≈ 20 µM)
- MIC [7]: 8 µg/mL (≈ 20 µM)
- MIC [8]: 4 µg/mL (≈ 9.99 µM)
- MIC [9]: 8 µg/mL (≈ 20 µM)
- MIC [10]: 8 µg/mL (≈ 20 µM)
- MIC [11]: 2 µg/mL (≈ 5 µM)
- MIC [12]: 128 µg/mL (≈ 320 µM)

SMILES: O=C(O)c1cn(CC(O)Cn2cnc([N+](=O)[O-])c2)c2c(F)cccc2c1=O (configuration not stated)
- MIC [13]: 32 µg/mL (≈ 85 µM)
- MIC [1]: 4 µg/mL (≈ 10.6 µM)
- MIC [2]: 4 µg/mL (≈ 10.6 µM)
- MIC [3]: 16 µg/mL (≈ 42.5 µM)
- MIC [4]: 4 µg/mL (≈ 10.6 µM)
- MIC [5]: 8 µg/mL (≈ 21.3 µM)
- MIC [6]: 4 µg/mL (≈ 10.6 µM)
- MIC [7]: 8 µg/mL (≈ 21.3 µM)
- MIC [8]: 32 µg/mL (≈ 85 µM)
- MIC [9]: 512 µg/mL (≈ 1360 µM)
- MIC [10]: 64 µg/mL (≈ 170 µM)
- MIC [11]: 128 µg/mL (≈ 340 µM)
- MIC [12]: 128 µg/mL (≈ 340 µM)

SMILES: CCOC(=O)c1cn(CC(O)Cn2cnc([N+](=O)[O-])c2)c2ccc(F)cc2c1=O (racemic)
- MIC [1]: 4 µg/mL (≈ 9.89 µM)
- MIC [2]: 16 µg/mL (≈ 39.6 µM)
- MIC [3]: 32 µg/mL (≈ 79.1 µM)
- MIC [4]: 8 µg/mL (≈ 19.8 µM)
- MIC [5]: 8 µg/mL (≈ 19.8 µM)
- MIC [6]: 16 µg/mL (≈ 39.6 µM)
- MIC [7]: 32 µg/mL (≈ 79.1 µM)
- MIC [8]: 32 µg/mL (≈ 79.1 µM)
- MIC [9]: 16 µg/mL (≈ 39.6 µM)
- MIC [10]: 16 µg/mL (≈ 39.6 µM)
- MIC [11]: 32 µg/mL (≈ 79.1 µM)
- MIC [12]: 32 µg/mL (≈ 79.1 µM)

SMILES: CCOC(=O)c1cn(CC(O)Cn2cnc([N+](=O)[O-])c2)c2c(F)cc(F)cc2c1=O (racemic)
- MIC [1]: 4 µg/mL (≈ 9.47 µM)
- MIC [2]: 32 µg/mL (≈ 75.8 µM)
- MIC [3]: 4 µg/mL (≈ 9.47 µM)
- MIC [4]: 8 µg/mL (≈ 18.9 µM)
- MIC [5]: 4 µg/mL (≈ 9.47 µM)
- MIC [6]: 8 µg/mL (≈ 18.9 µM)
- MIC [7]: 16 µg/mL (≈ 37.9 µM)
- MIC [8]: 2 µg/mL (≈ 4.74 µM)
- MIC [9]: 64 µg/mL (≈ 152 µM)
- MIC [10]: 128 µg/mL (≈ 303 µM)
- MIC [11]: 32 µg/mL (≈ 75.8 µM)
- MIC [12]: 16 µg/mL (≈ 37.9 µM)

SMILES: CCOC(=O)c1cn(CC(O)Cn2c([N+](=O)[O-])cnc2C)c2ccc(OC)cc2c1=O (racemic)
- MIC [1]: 256 µg/mL (≈ 595 µM)
- MIC [2]: 8 µg/mL (≈ 18.6 µM)
- MIC [3]: 16 µg/mL (≈ 37.2 µM)
- MIC [4]: 8 µg/mL (≈ 18.6 µM)
- MIC [5]: 64 µg/mL (≈ 149 µM)
- MIC [6]: 8 µg/mL (≈ 18.6 µM)
- MIC [7]: 32 µg/mL (≈ 74.3 µM)
- MIC [8]: 16 µg/mL (≈ 37.2 µM)
- MIC [9]: 256 µg/mL (≈ 595 µM)
- MIC [10]: 2 µg/mL (≈ 4.65 µM)
- MIC [11]: 8 µg/mL (≈ 18.6 µM)
- MIC [12]: 256 µg/mL (≈ 595 µM)

SMILES: O=C(O)c1cn(CC(O)Cn2cnc([N+](=O)[O-])c2)c2c(Cl)cc(Cl)cc2c1=O (configuration not stated)
- MIC [13]: 8 µg/mL (≈ 18.7 µM)
- MIC [1]: 8 µg/mL (≈ 18.7 µM)
- MIC [2]: 16 µg/mL (≈ 37.5 µM)
- MIC [3]: 8 µg/mL (≈ 18.7 µM)
- MIC [4]: 4 µg/mL (≈ 9.36 µM)
- MIC [5]: 8 µg/mL (≈ 18.7 µM)
- MIC [6]: 8 µg/mL (≈ 18.7 µM)
- MIC [7]: 8 µg/mL (≈ 18.7 µM)
- MIC [8]: 16 µg/mL (≈ 37.5 µM)
- MIC [9]: 256 µg/mL (≈ 599 µM)
- MIC [10]: 128 µg/mL (≈ 300 µM)
- MIC [11]: 256 µg/mL (≈ 599 µM)
- MIC [12]: 64 µg/mL (≈ 150 µM)

SMILES: CCOC(=O)c1cn(CC2CO2)c2ccc(C)cc2c1=O (racemic)
- MIC [4]: 64 µg/mL (≈ 223 µM)
- MIC [8]: 2 µg/mL (≈ 6.96 µM)
- MIC [12]: 8 µg/mL (≈ 27.8 µM)

SMILES: CCOC(=O)c1cn(CC(O)Cn2cnc([N+](=O)[O-])c2)c2cc(Cl)c(F)cc2c1=O (racemic)
- MIC [1]: 16 µg/mL (≈ 36.5 µM)
- MIC [2]: 4 µg/mL (≈ 9.12 µM)
- MIC [3]: 16 µg/mL (≈ 36.5 µM)
- MIC [4]: 16 µg/mL (≈ 36.5 µM)
- MIC [5]: 16 µg/mL (≈ 36.5 µM)
- MIC [6]: 32 µg/mL (≈ 72.9 µM)
- MIC [7]: 16 µg/mL (≈ 36.5 µM)
- MIC [8]: 8 µg/mL (≈ 18.2 µM)
- MIC [9]: 32 µg/mL (≈ 72.9 µM)
- MIC [10]: 64 µg/mL (≈ 146 µM)
- MIC [11]: 32 µg/mL (≈ 72.9 µM)
- MIC [12]: 128 µg/mL (≈ 292 µM)

SMILES: CCOC(=O)c1cn(CC(O)Cn2cnc([N+](=O)[O-])c2)c2cc(C(F)(F)F)ccc2c1=O (racemic)
- MIC [1]: 8 µg/mL (≈ 17.6 µM)
- MIC [2]: 4 µg/mL (≈ 8.8 µM)
- MIC [3]: 8 µg/mL (≈ 17.6 µM)
- MIC [4]: 4 µg/mL (≈ 8.8 µM)
- MIC [5]: 64 µg/mL (≈ 141 µM)
- MIC [6]: 128 µg/mL (≈ 282 µM)
- MIC [7]: 16 µg/mL (≈ 35.2 µM)
- MIC [8]: 64 µg/mL (≈ 141 µM)
- MIC [9]: 16 µg/mL (≈ 35.2 µM)
- MIC [10]: 16 µg/mL (≈ 35.2 µM)
- MIC [11]: 16 µg/mL (≈ 35.2 µM)
- MIC [12]: 32 µg/mL (≈ 70.4 µM)

SMILES: CCOC(=O)c1cn(CC(O)Cn2cnc([N+](=O)[O-])c2)c2c(Cl)cc(Cl)cc2c1=O (racemic)
- MIC [1]: 8 µg/mL (≈ 17.6 µM)
- MIC [2]: 64 µg/mL (≈ 141 µM)
- MIC [3]: 32 µg/mL (≈ 70.3 µM)
- MIC [4]: 4 µg/mL (≈ 8.79 µM)
- MIC [5]: 16 µg/mL (≈ 35.1 µM)
- MIC [6]: 16 µg/mL (≈ 35.1 µM)
- MIC [7]: 8 µg/mL (≈ 17.6 µM)
- MIC [8]: 16 µg/mL (≈ 35.1 µM)
- MIC [9]: 256 µg/mL (≈ 562 µM)
- MIC [10]: 32 µg/mL (≈ 70.3 µM)
- MIC [11]: 64 µg/mL (≈ 141 µM)
- MIC [12]: 64 µg/mL (≈ 141 µM)

SMILES: CCOC(=O)c1cn(CC(O)Cn2c([N+](=O)[O-])cnc2C)c2ccc(F)cc2c1=O (racemic)
- MIC [1]: 8 µg/mL (≈ 19.1 µM)
- MIC [2]: 4 µg/mL (≈ 9.56 µM)
- MIC [3]: 16 µg/mL (≈ 38.2 µM)
- MIC [4]: 8 µg/mL (≈ 19.1 µM)
- MIC [5]: 16 µg/mL (≈ 38.2 µM)
- MIC [6]: 8 µg/mL (≈ 19.1 µM)
- MIC [7]: 8 µg/mL (≈ 19.1 µM)
- MIC [8]: 4 µg/mL (≈ 9.56 µM)
- MIC [9]: 128 µg/mL (≈ 306 µM)
- MIC [10]: 32 µg/mL (≈ 76.5 µM)
- MIC [11]: 64 µg/mL (≈ 153 µM)
- MIC [12]: 128 µg/mL (≈ 306 µM)

SMILES: CCOC(=O)c1cn(CC(O)Cn2c([N+](=O)[O-])cnc2C)c2cc(Cl)c(F)cc2c1=O (racemic)
- MIC [1]: 128 µg/mL (≈ 283 µM)
- MIC [2]: 4 µg/mL (≈ 8.83 µM)
- MIC [3]: 64 µg/mL (≈ 141 µM)
- MIC [4]: 8 µg/mL (≈ 17.7 µM)
- MIC [5]: 32 µg/mL (≈ 70.7 µM)
- MIC [6]: 64 µg/mL (≈ 141 µM)
- MIC [7]: 16 µg/mL (≈ 35.3 µM)
- MIC [8]: 8 µg/mL (≈ 17.7 µM)
- MIC [9]: 256 µg/mL (≈ 565 µM)
- MIC [10]: 16 µg/mL (≈ 35.3 µM)
- MIC [11]: 128 µg/mL (≈ 283 µM)
- MIC [12]: 128 µg/mL (≈ 283 µM)
